# ChEMBL document CHEMBL5055631, “Antitumor properties of novel sesquiterpene lactone analogs as NFκB inhibitors that bind to the IKKβ ubiquitin-like domain (ULD)” (Eur J Med Chem, 2021)
# What was measured:
# Format in all cases: functional
# CCRF-CEM = assay: Anticancer activity against human CCRF-CEM cells assessed as cell growth inhibition incubated for 48 hrs by sulforhodamine B assay
# RPMI-8226 = assay: Anticancer activity against human RPMI-8226 cells assessed as cell growth inhibition incubated for 48 hrs by SRB method
# SR = assay: Anticancer activity against human SR cells assessed as cell growth inhibition incubated for 48 hrs by SRB method
# In short: (§1)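 NCI-60 panel (DTP). Cells in RPMI 1640 with 5% FBS, 2 mM L-glutamine, seeded at 5,000–40,000 per well by doubling time and preincubated 24 h at 37 °C, 5% CO2. Time-zero plates TCA-fixed. DMSO stocks diluted in medium with gentamicin, tested at 100 μM, 10 μM, 1 μM, 0.1 μM and 10 nM for 48 h. Cells fixed with cold TCA, stained with SRB, absorbance read at 515 nm.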
# A549 = assay: Anticancer activity against human A549 cells assessed as cell growth inhibition incubated for 48 hrs by SRB method; in short: as §1
# EKVX = assay: Anticancer activity against human EKVX cells assessed as cell growth inhibition incubated for 48 hrs by SRB method; in short: as §1
# HOP-62 = assay: Anticancer activity against human HOP-62 cells assessed as cell growth inhibition incubated for 48 hrs by SRB method; in short: as §1
# MOLT-4 = assay: Anticancer activity against human MOLT-4 assessed as cell growth inhibition incubated for 48 hrs by SRB method
# HOP-92 = assay: Anticancer activity against human HOP-92 cells assessed as cell growth inhibition incubated for 48 hrs by SRB method
# K562 = assay: Anticancer activity against human K562 cells assessed as cell growth inhibition incubated for 48 hrs by SRB method
# HL-60(TB) = assay: Anticancer activity against human HL-60(TB) cells assessed as cell growth inhibition incubated for 48 hrs by SRB method
# NCI-H226 = assay: Anticancer activity against human NCI-H226 cells assessed as cell growth inhibition incubated for 48 hrs by SRB method; in short: as §1
# NCI-H23 = assay: Anticancer activity against human NCI-H23 cells assessed as cell growth inhibition incubated for 48 hrs by SRB method; in short: as §1
# NCI-H460 = assay: Anticancer activity against human NCI-H460 cells assessed as cell growth inhibition incubated for 48 hrs by SRB method; in short: as §1
# NCI-H522 = assay: Anticancer activity against human NCI-H522 cells assessed as cell growth inhibition incubated for 48 hrs by SRB method
# COLO 205 = assay: Anticancer activity against human COLO 205 cells assessed as cell growth inhibition incubated for 48 hrs by SRB method
# HCC 2998 = assay: Anticancer activity against human HCC 2998 cells assessed as cell growth inhibition incubated for 48 hrs by SRB method; in short: as §1
# HCT-116 = assay: Anticancer activity against human HCT-116 cells assessed as cell growth inhibition incubated for 48 hrs by SRB method; in short: as §1
# HCT-15 = assay: Anticancer activity against human HCT-15 cells assessed as cell growth inhibition incubated for 48 hrs by SRB method; in short: as §1
# HT-29 = assay: Anticancer activity against human HT29 cells assessed as cell growth inhibition incubated for 48 hrs by SRB method; in short: as §1
# KM12 = assay: Anticancer activity against human KM12 cells assessed as cell growth inhibition incubated for 48 hrs by SRB method; in short: as §1
# SW-620 = assay: Anticancer activity against human SW-620 cells assessed as cell growth inhibition incubated for 48 hrs by SRB method
# SF-268 = assay: Anticancer activity against human SF-268 cells assessed as cell growth inhibition incubated for 48 hrs by SRB method; in short: as §1
# SF-295 = assay: Anticancer activity against human SF-295 cells assessed as cell growth inhibition incubated for 48 hrs by SRB method; in short: as §1
# SF-539 = assay: Anticancer activity against human SF-539 cells assessed as cell growth inhibition incubated for 48 hrs by SRB method
# SNB-19 = assay: Anticancer activity against human SNB-19 cells assessed as cell growth inhibition incubated for 48 hrs by SRB method; in short: as §1
# SNB-75 = assay: Anticancer activity against human SNB-75 cells assessed as cell growth inhibition incubated for 48 hrs by SRB method
# U-251 = assay: Anticancer activity against human U-251 cells assessed as cell growth inhibition incubated for 48 hrs by SRB method
# In short: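 NCI-60 panel, SRB assay. Cells grown in RPMI 1640 with 5% FBS and 2 mM L-glutamine, seeded at 5,000–40,000 cells/well depending on doubling time, and preincubated 24 h at 37 °C with 5% CO2. Time-zero plates were TCA-fixed. Compounds came from DMSO stocks and were tested at 100 μM, 10 μM, 1 μM, 0.1 μM and 10 nM for 48 h. Cells were fixed with cold TCA and stained with 0.4% SRB, and the dye was solubilized in 10 mM Tris base with A515 read.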
# LOX IMVI = assay: Anticancer activity against human LOX IMVI cells assessed as cell growth inhibition incubated for 48 hrs by SRB method
# Malme-3M = assay: Anticancer activity against human MALME-3M cells assessed as cell growth inhibition incubated for 48 hrs by SRB method
# M14 = assay: Anticancer activity against human M14 cells assessed as cell growth inhibition incubated for 48 hrs by SRB method; in short: as §1
# MDA-MB-435 = assay: Anticancer activity against human MDA-MB-435 cells assessed as cell growth inhibition incubated for 48 hrs by SRB method; in short: as §1
# OVCAR-5 = assay: Anticancer activity against human OVCAR-5 cells assessed as cell growth inhibition incubated for 48 hrs by SRB method
# OVCAR-8 = assay: Anticancer activity against human OVCAR-8 cells assessed as cell growth inhibition incubated for 48 hrs by SRB method; in short: as §1
# 786-0 = assay: Anticancer activity against human 786-0 cells assessed as cell growth inhibition incubated for 48 hrs by SRB method; in short: as §1
# RXF 393 = assay: Anticancer activity against human RXF 393 cells assessed as cell growth inhibition incubated for 48 hrs by SRB method; in short: as §1
# PC-3 = assay: Anticancer activity against human PC-3 cells assessed as cell growth inhibition incubated for 48 hrs by SRB method; in short: as §1
# [1] = Anticancer activity against human HS 578T cells assessed as cell growth inhibition incubated for 48 hrs by SRB method
# MDA-MB-468 = assay: Anticancer activity against human MDA-MB-468 cells assessed as cell growth inhibition incubated for 48 hrs by SRB method; in short: as §1
compound,measurement,setting,value
C=C1C(=O)O[C@H]2[C@H]1CC/C(COC(=O)NCCc1ccc(Br)cc1)=C\CC[C@@]1(C)O[C@@H]21,GI50,CCRF-CEM,0.27 µM
same,GI50,RPMI-8226,0.62 µM
same,GI50,SR,0.43 µM
same,GI50,A549,2.59 µM
same,GI50,EKVX,1.54 µM
same,GI50,HOP-62,1.99 µM
same,GI50,MOLT-4,1.69 µM
same,GI50,HOP-92,1.28 µM
same,GI50,K562,0.53 µM
same,GI50,HL-60(TB),1.06 µM
same,GI50,NCI-H226,1.72 µM
same,GI50,NCI-H23,1.72 µM
same,GI50,NCI-H460,2.06 µM
same,GI50,NCI-H522,1.16 µM
same,GI50,COLO 205,1.82 µM
same,GI50,HCC 2998,1.71 µM
same,GI50,HCT-116,0.47 µM
same,GI50,HCT-15,1.01 µM
same,GI50,HT-29,1.32 µM
same,GI50,KM12,1.95 µM
same,GI50,SW-620,0.71 µM
same,GI50,SF-268,1.56 µM
same,GI50,SF-295,3.81 µM
same,GI50,SF-539,1.46 µM
same,GI50,SNB-19,1.39 µM
same,GI50,SNB-75,1.2 µM
same,GI50,U-251,1.4 µM
same,GI50,LOX IMVI,1.18 µM
same,GI50,Malme-3M,2.09 µM
same,GI50,M14,1.26 µM
same,GI50,MDA-MB-435,1.58 µM
same,GI50,OVCAR-5,0.98 µM
same,GI50,OVCAR-8,1.56 µM
same,GI50,786-0,1.49 µM
same,GI50,RXF 393,1.32 µM
same,GI50,PC-3,1.73 µM
same,GI50,[1],0.41 µM
same,GI50,MDA-MB-468,0.84 µM
